APOBEC3A inh = human APOBEC3A DNA deaminase inhibition; recombinant A3A, FAM/TAMRA ssDNA deamination fluorescence; hit rate 0.41% among 330,000; inhibition, % at 20 µM;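 active = at least 40% inhibition at 20 µM here, with at most 30% in a related deaminase screen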
UCH37 inh = human UCH37 deubiquitinating enzyme inhibition. purified proteasome/UCH37, Ub-AMC cleavage fluorescence. inhibition, % (concentration not given with the values). hit rate 0.33% among 330,000. AID 588478;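 active = mean inhibition over replicate wells above about 20%, limit read from the data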
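Schedule: 30 min plus 25 min, room temperature / Material: human UCH37 within purified proteasomes / Technique: AMC fluorescence intensity at 355/460 nm / Buffer or medium: pH 7.4 Tris-HCl (50 mM) with ovalbumin, ATP-MgCl2, DTT / Controls: wells without proteasome as full block, compound-free enzyme plus substrate as uninhibited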
GASC-1 inh = inhibitors of human GASC-1 (JMJD2C) demethylase | Q9H3R0 | GST-JMJD2C(1-420) H3K9me3 demethylation, DELFIA europium | inhibition, % at 2.35 µM | hit rate 0.069% among 330,000 | AID 2099;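 active = more than half of a compound's replicate wells show inhibition beyond 50%, single wells judged on their own value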;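 also: signal counts dimethyl H3K9 product captured on neutravidin plate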
Target sequence (Q9H3R0 1-420 limits assumed): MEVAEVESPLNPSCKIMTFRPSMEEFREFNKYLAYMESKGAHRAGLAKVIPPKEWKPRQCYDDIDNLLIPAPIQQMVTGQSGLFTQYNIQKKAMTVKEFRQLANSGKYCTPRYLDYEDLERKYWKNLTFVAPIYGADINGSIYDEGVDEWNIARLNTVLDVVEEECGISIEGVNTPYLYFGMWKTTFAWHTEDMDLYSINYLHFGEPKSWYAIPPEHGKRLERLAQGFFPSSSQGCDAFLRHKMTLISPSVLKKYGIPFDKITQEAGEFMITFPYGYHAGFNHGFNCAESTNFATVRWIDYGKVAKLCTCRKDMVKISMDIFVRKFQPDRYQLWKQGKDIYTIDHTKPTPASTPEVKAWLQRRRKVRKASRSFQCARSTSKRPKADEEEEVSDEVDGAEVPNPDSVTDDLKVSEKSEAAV
APOBEC3G inh = APOBEC3G (human) deaminase inhibition. Q9HC16. recombinant A3G, ssDNA deamination FAM/TAMRA fluorescence. inhibition, % at 20 µM. hit rate 0.28% among 330,000. AID 493012;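 active = inhibition of at least 40% at 20 µM, with no more than 30% in the related APOBEC3A deaminase screen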
Numbers stand for hits; n = inactive; x = no result shown. The list is not random: actives were taken first. Their share in the collection is about 0.97%.

SMILES	APOBEC3A inh	UCH37 inh	GASC-1 inh	APOBEC3G inh
Nc1nn2c(-c3ccccc3)cc(=O)[nH]c2c1N=Nc1ccc(O)cc1	n	n	51	n
CCOc1ccc(NC(=O)Cn2c(=O)oc3ccccc32)cc1	n	30	n	n
CCCN1C(=O)c2ccc(C(=O)Nc3cc(C)ccc3O)cc2C1=O	n	n	57	n
COc1ccc(Nc2ncnc3sc(-c4ccccc4)cc23)cc1OC	n	n	54	n
Cc1cccc(Cn2cc(/C=C/[N+](=O)[O-])c3ccccc32)c1	n	n	n	n
CCCCC[n+]1ccn(C2=C([O-])c3ccccc3C(=O)/C2=N\S(=O)(=O)c2ccccc2)c1	n	24	n	n
Cc1ccc(C)n1Cc1ccc(C(=O)O)cc1	n	29.9	x	n
S=C(NCCc1ccccc1)N1CCc2ccccc2C1	n	22	n	n
CCCCn1c(N)c(N(CCC(C)C)C(=O)C2CC(=O)N(c3ccc4c(c3)OCCO4)C2)c(=O)[nH]c1=O (stereo not given)	n	x	n	n
CCOC(=O)C(C)Oc1ccsc1C(=O)OC (stereo not given)	n	n	51	n
COc1ccc(OC)c(C=NNC(=O)CSc2cc(C)nc3c(OC)cccc23)c1	x	n	x	x
Cn1c(N=Cc2c[nH]c3ccccc23)nc2ccccc21	x	n	x	x
Cc1ccc(C=Nn2c(-c3ccncc3)n[nH]c2=S)s1	x	n	x	x
O=C(CN1CCCC1)OCCCc1ccccc1	n	n	n	n
C/C(C=Nn1c(-c2n[nH]c3c2CCC3)n[nH]c1=S)=C\c1ccco1	x	n	x	x
COc1ccccc1CNC(=O)c1cc(-c2ccccc2)nn1CC1CC(c2cccnc2)=NO1 (stereo not given)	n	n	57	n
CN(C)CCCN1C(=O)C(=O)/C(=C(/O)c2ccncc2)C1c1ccccc1 (stereo not given)	n	n	n	n
CCOc1ccc(C=NNc2ccc(C(F)(F)F)cc2[N+](=O)[O-])cc1O	x	n	x	x
O=[N+]([O-])c1cc(-c2ccc(C(=S)N3CCOCC3)o2)ccc1Cl	n	21	n	n
CC1=CCC(C(=O)O)(C(=O)NN=Cc2cccnc2)C(c2ccccc2)C1 (stereo not given)	x	n	x	x
COC(=O)c1cccc(-n2sc3ccccc3c2=O)c1	n	n	n	77.6
C=C1CCC[C@]2(C)C[C@H]3OC(=O)C(CNCC(C)C)[C@H]3CC12 (stereo not given in full)	n	20.5	n	n
Cc1c(C=O)c(Cl)n(C)c(=O)c1C#N	n	21	n	n
CCc1ccc(OCC(=O)NN=C(C)c2ccc3c(c2)OCCO3)cc1	x	n	x	x
O=C1C2=C(c3ccccc31)[N+](=O)[C@@H]1CCCC[C@@H]1N2[O-]	n	26.5	n	n
SMILES	APOBEC3A inh	UCH37 inh	GASC-1 inh	APOBEC3G inh
COc1ccc(Nc2ncnc3c2cnn3-c2ccccc2)cc1OC	n	n	n	n
CC(=O)Nc1sc(NN=Cc2cccc(Cl)c2)nc1-c1cccs1	x	n	x	x
Cc1cccc(/C=N/n2c(-c3ccco3)n[nH]c2=S)c1	n	x	n	n
O=C(CON=Cc1c(Cl)cccc1Cl)NNC(=O)c1ccc(Cl)cc1	x	n	x	x
C=CCNC(=S)NNC(=O)C(CCC(C)C)CC(C)(C)O (stereo not given)	n	31.2	n	n
C[C@H](CO)N1C[C@H](C)[C@@H](CN(C)Cc2ccc3c(c2)OCO3)Oc2ccc(NC(=O)Cn3cnnn3)cc2C1=O	n	n	61	n
CC1(C)CC(=NNC(=O)c2n[nH]c3c2CCC3)CC(C)(C)N1	n	31	n	n
C=CCn1c(O)c(N=Nc2ccccc2C)c2ccccc21	n	n	97	n
N#CC[C@H](Cc1ccccc1)N1CC[C@@H](NC(=O)OCc2ccccc2)CCC1=O	n	23	n	n
Cc1cccc(C(=O)Nc2cc(Cl)ccc2-n2cncn2)c1[N+](=O)[O-]	n	n	n	n
CC(=O)C1=C(C)N(Cc2ccccc2)C(=O)N[C@H]1CCc1ccccc1	n	n	n	n
CCC(CO)N=C1CC(C)(C)CC(=O)/C1=C(\O)CCCN1C(=O)c2ccccc2C1=O (stereo not given)	x	n	x	x
COc1cc(NC(=S)N2CCC(C(N)=O)CC2)c(OC)cc1Cl	n	31	n	n
NC(=O)C1CCN(C(=O)c2cnn(-c3ccccc3)c2NC(=O)c2cccc(F)c2)CC1	n	n	75.3	n
CCC(C)NC(=O)CC(C)C (stereo not given)	n	n	n	n
Cc1onc(-c2ccccc2Cl)c1C(=O)Nc1ccc(S(=O)(=O)Nc2nccs2)cc1	n	30	n	n
CCc1ccc(Nc2ccc(C(N)=O)cc2[N+](=O)[O-])cc1	n	n	n	n
CCCCn1c(=O)[nH]c(=O)c2c1nc(-c1ccc(OC(F)F)c(OC)c1)n2C	n	n	n	n
COc1ccc(NC(=O)/C(C#N)=C/c2ccc(-c3ccccc3C(=O)O)o2)cc1	n	n	n	n

Screening results from PubChem BioAssay.
